Key:
Striatum = assay: Biodistribution in Sprague-Dawley rat striatum at 1.48 to 2.22 MBq, iv measured at 30 mins by gamma counting analysis; assay type: ADME, organism-based; conditions: in vivo, 0.5 h
Procedure, shortened: (§1)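 Male Sprague-Dawley rats (250 - 400 g), tail-vein injection of 1.48 - 2.22 MBq radiotracer under 2.5% isoflurane in oxygen; n=4 per time point, euthanized at 5, 30 and 60 min p.i. Brain regions obtained by gross dissection; peripheral tissues collected. Samples weighed, gamma-counted against a diluted-injectate standard; %ID/g calculated.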

Kidney [1] = assay: Biodistribution in Sprague-Dawley rat kidney at 1.48 to 2.22 MBq, iv measured at 60 mins by gamma counting analysis; assay type: ADME, organism-based; conditions: in vivo, 1 h; procedure, shortened: as §1
Blood [2] = assay: Biodistribution in Sprague-Dawley rat blood at 1.48 to 2.22 MBq, iv measured at 5 mins by gamma counting analysis; assay type: ADME, organism-based; conditions: in vivo; procedure, shortened: as §1
Bone [3] = assay: Biodistribution in Sprague-Dawley rat bone at 1.48 to 2.22 MBq, iv measured at 30 mins by gamma counting analysis; assay type: ADME, organism-based, Bone element; conditions: in vivo, 0.5 h; procedure, shortened: as §1
Brain [4] = assay: Biodistribution in Sprague-Dawley rat brain at 1.48 to 2.22 MBq, iv measured at 30 mins by gamma counting analysis; assay type: ADME, organism-based; conditions: in vivo, 0.5 h; procedure, shortened: as §1
Brain [5] = assay: Biodistribution in Sprague-Dawley rat brain at 1.48 to 2.22 MBq, iv measured at 60 mins by gamma counting analysis; assay type: ADME, organism-based; conditions: in vivo, 1 h; procedure, shortened: as §1
Nucleic Acid [6] = assay: Ratio of drug level in striatum to midbrain region in cynomolgus monkey at 185 to 259 MBq, iv measured at 40 mins by micro PET image analysis; assay type: ADME, organism-based, Macaca fascicularis, Brain; conditions: in vivo
Procedure, shortened: (§2)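 Adult male cynomolgus macaques (~4–6 kg), three independent PET studies per tracer on a microPET Focus 220. Animals fasted 12 h and anesthetized with ketamine (10 mg/kg) plus glycopyrrolate (0.13 mg/kg) i.m. A 10 min positioning transmission scan and a 45 min attenuation transmission scan were run, then a 3 h dynamic emission scan after venous tracer injection. Regional TACs came from ROIs, expressed as SUV (body weight, injected dose).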

Nucleic Acid [7] = assay: Ratio of drug level in striatum to hippocampus in cynomolgus monkey at 185 to 259 MBq, iv measured at 40 mins by micro PET image analysis; assay type: ADME, organism-based, Macaca fascicularis; conditions: in vivo; procedure, shortened: as §2
Kidney [8] = assay: Biodistribution in Sprague-Dawley rat kidney at 1.48 to 2.22 MBq, iv measured at 30 mins by gamma counting analysis; assay type: ADME, organism-based; conditions: in vivo, 0.5 h; procedure, shortened: as §1
Liver [9] = assay: Biodistribution in Sprague-Dawley rat liver at 1.48 to 2.22 MBq, iv measured at 60 mins by gamma counting analysis; assay type: ADME, organism-based; conditions: in vivo, 1 h; procedure, shortened: as §1
[10] = Metabolic stability in cynomolgus monkey plasma assessed as compound remaining at 185 to 259 MBq, iv measured at 2 mins by HPLC analysis; assay type: ADME, organism-based, Macaca fascicularis; conditions: read-out: Stability
Procedure, shortened: (§3)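 Arterial blood (~1.5 mL) drawn at 2, 15, 30, 60 and 90 min p.i. into heparinized syringes, then centrifuged to plasma. Plasma deproteinated with 2 parts ice-cold methanol. Extract run on C-18 HPLC, MeCN/0.1 M ammonium formate pH 4.5, 0.9 mL/min, UV 254 nm. 1-min fractions over 16 min were well-counted and decay-corrected; parent percentage taken from recovered activity.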

[11] = Metabolic stability in cynomolgus monkey plasma assessed as compound remaining at 185 to 259 MBq, iv measured at 60 mins by HPLC analysis; assay type: ADME, organism-based, Macaca fascicularis; conditions: read-out: Stability; procedure, shortened: as §3
Nucleic Acid [12] = assay: Ratio of drug level in striatum to cerebellum in cynomolgus monkey at 185 to 259 MBq, iv measured at 40 mins by micro PET image analysis; assay type: ADME, organism-based, Macaca fascicularis; conditions: in vivo; procedure, shortened: as §2
Caudate = assay: Drug uptake in cynomolgus monkey caudate at 185 to 259 MBq, iv measured over 180 mins by micro PET image analysis; assay type: ADME, organism-based, Macaca fascicularis, Caudate nucleus; conditions: in vivo, 3 h
Procedure, shortened: (§4)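 Adult male cynomolgus macaques (~4–6 kg), three studies per tracer, fasted 12 h. Induction with ketamine 10 mg/kg plus glycopyrrolate 0.13 mg/kg i.m. Transmission scans of 10 min for positioning and 45 min for attenuation correction, then a 3 h dynamic microPET emission scan after venous injection of 185 - 259 MBq. ROI time-activity curves expressed as SUV (body weight and injected dose).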

Rattus norvegicus [13] = assay: Biodistribution in Sprague-Dawley rat fat tissue at 1.48 to 2.22 MBq, iv measured at 60 mins by gamma counting analysis; assay type: ADME, organism-based, Adipose tissue; conditions: in vivo, 1 h; procedure, shortened: as §1
Muscle tissue [14] = assay: Biodistribution in Sprague-Dawley rat muscle at 1.48 to 2.22 MBq, iv measured at 30 mins by gamma counting analysis; assay type: ADME, organism-based; conditions: in vivo, 0.5 h; procedure, shortened: as §1
Rattus norvegicus [15] = assay: Biodistribution in Sprague-Dawley rat fat tissue at 1.48 to 2.22 MBq, iv measured at 5 mins by gamma counting analysis; assay type: ADME, organism-based, Adipose tissue; conditions: in vivo; procedure, shortened: as §1
Brain [16] = assay: Biodistribution in Sprague-Dawley rat brain at 1.48 to 2.22 MBq, iv measured at 5 mins by gamma counting analysis; assay type: ADME, organism-based; conditions: in vivo; procedure, shortened: as §1
Nucleic Acid [17] = assay: Ratio of drug level in striatum to frontal in cynomolgus monkey at 185 to 259 MBq, iv measured at 40 mins by micro PET image analysis; assay type: ADME, organism-based, Macaca fascicularis; conditions: in vivo; procedure, shortened: as §2
[18] = Metabolic stability in cynomolgus monkey plasma assessed as compound remaining at 185 to 259 MBq, iv measured at 15 mins by HPLC analysis; assay type: ADME, organism-based, Macaca fascicularis; conditions: read-out: Stability; procedure, shortened: as §3
Blood [19] = assay: Biodistribution in Sprague-Dawley rat blood at 1.48 to 2.22 MBq, iv measured at 30 mins by gamma counting analysis; assay type: ADME, organism-based; conditions: in vivo, 0.5 h; procedure, shortened: as §1
Liver [20] = assay: Biodistribution in Sprague-Dawley rat liver at 1.48 to 2.22 MBq, iv measured at 30 mins by gamma counting analysis; assay type: ADME, organism-based; conditions: in vivo, 0.5 h; procedure, shortened: as §1
Bone [21] = assay: Biodistribution in Sprague-Dawley rat bone at 1.48 to 2.22 MBq, iv measured at 60 mins by gamma counting analysis; assay type: ADME, organism-based, Bone element; conditions: in vivo, 1 h; procedure, shortened: as §1
[22] = Metabolic stability in cynomolgus monkey plasma assessed as compound remaining at 185 to 259 MBq, iv measured at 90 mins by HPLC analysis; assay type: ADME, organism-based, Macaca fascicularis; conditions: read-out: Stability; procedure, shortened: as §3
Bone [23] = assay: Biodistribution in Sprague-Dawley rat bone at 1.48 to 2.22 MBq, iv measured at 5 mins by gamma counting analysis; assay type: ADME, organism-based, Bone element; conditions: in vivo; procedure, shortened: as §1
Putamen = assay: Drug uptake in cynomolgus monkey putamen at 185 to 259 MBq, iv measured over 180 mins by micro PET image analysis; assay type: ADME, organism-based, Macaca fascicularis; conditions: in vivo, 3 h; procedure, shortened: as §4
Nucleic Acid [24] = assay: Ratio of drug level in striatum to temporal region in cynomolgus monkey at 185 to 259 MBq, iv measured at 40 mins by micro PET image analysis; assay type: ADME, organism-based, Macaca fascicularis; conditions: in vivo; procedure, shortened: as §2
Blood [25] = assay: Biodistribution in Sprague-Dawley rat blood at 1.48 to 2.22 MBq, iv measured at 60 mins by gamma counting analysis; assay type: ADME, organism-based; conditions: in vivo, 1 h; procedure, shortened: as §1
Nucleic Acid [26] = assay: Ratio of drug level in striatum to cortex in Sprague-Dawley rat at 1.48 to 2.22 MBq, iv measured at 5 to 30 mins by gamma counting analysis; assay type: ADME, organism-based; conditions: in vivo
Procedure, shortened: (§5)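 Striatum, cerebellum and cortex obtained by gross dissection from Sprague-Dawley rats (250 - 400 g, n=4 per time point) after tail-vein injection of 1.48 - 2.22 MBq under isoflurane anesthesia. Tissues weighed and gamma-counted with an injectate standard to give %ID/g; ratios taken from striatal versus non-target uptake.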

Liver [27] = assay: Biodistribution in Sprague-Dawley rat liver at 1.48 to 2.22 MBq, iv measured at 5 mins by gamma counting analysis; assay type: ADME, organism-based; conditions: in vivo; procedure, shortened: as §1
[28] = Metabolic stability in cynomolgus monkey plasma assessed as compound remaining at 185 to 259 MBq, iv measured at 30 mins by HPLC analysis; assay type: ADME, organism-based, Macaca fascicularis; conditions: read-out: Stability; procedure, shortened: as §3
Rattus norvegicus [29] = assay: Biodistribution in Sprague-Dawley rat fat tissue at 1.48 to 2.22 MBq, iv measured at 30 mins by gamma counting analysis; assay type: ADME, organism-based, Adipose tissue; conditions: in vivo, 0.5 h; procedure, shortened: as §1
Muscle tissue [30] = assay: Biodistribution in Sprague-Dawley rat muscle at 1.48 to 2.22 MBq, iv measured at 5 mins by gamma counting analysis; assay type: ADME, organism-based; conditions: in vivo; procedure, shortened: as §1
[31] = Ratio of drug level in striatum to cerebellum in Sprague-Dawley rat at 1.48 to 2.22 MBq, iv measured at 5 to 30 mins by gamma counting analysis; assay type: ADME, organism-based; conditions: in vivo; procedure, shortened: as §5
Nucleic Acid [32] = assay: Ratio of drug level in striatum to occipital in cynomolgus monkey at 185 to 259 MBq, iv measured at 40 mins by micro PET image analysis; assay type: ADME, organism-based, Macaca fascicularis; conditions: in vivo; procedure, shortened: as §2
Nucleic Acid [33] = assay: Ratio of drug level in striatum to white matter in cynomolgus monkey at 185 to 259 MBq, iv measured at 40 mins by micro PET image analysis; assay type: ADME, organism-based, Macaca fascicularis; conditions: in vivo; procedure, shortened: as §2
Kidney [34] = assay: Biodistribution in Sprague-Dawley rat kidney at 1.48 to 2.22 MBq, iv measured at 5 mins by gamma counting analysis; assay type: ADME, organism-based; conditions: in vivo; procedure, shortened: as §1
Plasma = assay: Retention time of the compound in cynomolgus monkey plasma at 185 to 259 MBq, iv by HPLC analysis; assay type: ADME, organism-based, Macaca fascicularis; procedure, shortened: as §3
Muscle tissue [35] = assay: Biodistribution in Sprague-Dawley rat muscle at 1.48 to 2.22 MBq, iv measured at 60 mins by gamma counting analysis; assay type: ADME, organism-based; conditions: in vivo, 1 h; procedure, shortened: as §1

Structure (SMILES): Cn1cc(-c2ccncc2)c(-c2ccc(OCc3cc(OCC[18F])c4ccccc4n3)cc2)n1
- Drug uptake (Striatum): Active
- Drug uptake (Kidney [1]): 0.765 % ID/g
- Drug uptake (Blood [2]): 0.362 % ID/g
- Drug uptake (Bone [3]): 0.091 % ID/g
- Drug uptake (Brain [4]): 0.078 % ID/g
- Drug uptake (Brain [5]): 0.101 % ID/g
- Ratio (Nucleic Acid [6]): > 3
- Ratio (Nucleic Acid [7]): > 3
- Drug uptake (Kidney [8]): 1.055 % ID/g
- Drug uptake (Liver [9]): 3.29 % ID/g
- remaining at 2 min [10]: 98%
- remaining at 1 h [11]: 75%
- Ratio (Nucleic Acid [12]): > 3
- Drug uptake (Caudate): Active
- Drug uptake (Rattus norvegicus [13]): 0.259 % ID/g
- Drug uptake (Muscle tissue [14]): 0.134 % ID/g
- Drug uptake (Rattus norvegicus [15]): 0.213 % ID/g
- Drug uptake (Brain [16]): 0.118 % ID/g
- Ratio (Nucleic Acid [17]): > 3
- remaining at 0.25 h [18]: 93%
- Drug uptake (Blood [19]): 0.226 % ID/g
- Drug uptake (Liver [20]): 6.98 % ID/g
- Drug uptake (Bone [21]): 0.142 % ID/g
- remaining at 1.5 h [22]: 57%
- Drug uptake (Bone [23]): 0.189 % ID/g
- Drug uptake (Putamen): Active
- Ratio (Nucleic Acid [24]): > 3
- Drug uptake (Blood [25]): 0.215 % ID/g
- Ratio (Nucleic Acid [26]): > 2
- Drug uptake (Liver [27]): 6.88 % ID/g
- remaining at 0.5 h [28]: 90%
- Drug uptake (Rattus norvegicus [29]): 0.302 % ID/g
- Drug uptake (Muscle tissue [30]): 0.247 % ID/g
- Ratio [31]: > 2
- Ratio (Nucleic Acid [32]): > 3
- Ratio (Nucleic Acid [33]): > 3
- Drug uptake (Kidney [34]): 2.2 % ID/g
- Retention_time (Plasma): 10.5 min
- Drug uptake (Muscle tissue [35]): 0.132 % ID/g
